aDG glyco act: increases alpha dystroglycan glycosylation. Pro5-aDG cells, alpha-DG glycosylation AlphaScreen (IIH6); 0% Pro5, 100% B10-LARGE cell signal. activation, % at 10 µM. 0.22% of 360,000 active;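 active means activation of at least 8% versus controls, or a plate z-score of at least 8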;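 further: Pro5 are CHO cells carrying HIG-tagged alpha-DG that lacks glycosylation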
T cell HTS: modulates CD8 T cell binding to vesicles; 2C CD8+ T cell-vesicle binding, flow cytometry; stronger effect = lower value; response (vesicle binding), % at 7 µM; 0.068% of 330,000 active; AID 2052;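 active means response, share of CD8 T cells binding vesicles, and their 90th percentile fluorescence all below set limits, cut at about 80% in these data, passing the limit was not always enough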;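 further: values below 100% mean blocked vesicle binding to the CD8+ T cells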
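Assay system – 2C mouse CD8+ T cells · Also added – QL9-loaded Drosophila micro-vesicles · Timing – Cell–vesicle co-incubation 1.5 h at 37 °C, staining 20 min on ice · Signal – flow cytometry of vesicle-bound cells · Measure – percent CD8+ FL2 mean versus row control · Controls – Peptide-free naked vesicles (low) and QL9 vesicles with 0.7% DMSO vehicle (high)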
procasp7 counter: activates human procaspase-7, counter-screen for procaspase-3 activators; activation, % at 8.5 µM; 0.093% of 330,000 active; recombinant procaspase-7, Ac-DEVD-pNA absorbance 405 nm; D23A/D198A/D206A triple mutant, cannot self-cleave; scale: DMSO 0, 5 µM enzyme 100;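 active means percent activation above the screen-wide mean plus 3 SD, cut at about 25% in these data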
Target sequence (P55210 whole entry D23A/D198A/D206A): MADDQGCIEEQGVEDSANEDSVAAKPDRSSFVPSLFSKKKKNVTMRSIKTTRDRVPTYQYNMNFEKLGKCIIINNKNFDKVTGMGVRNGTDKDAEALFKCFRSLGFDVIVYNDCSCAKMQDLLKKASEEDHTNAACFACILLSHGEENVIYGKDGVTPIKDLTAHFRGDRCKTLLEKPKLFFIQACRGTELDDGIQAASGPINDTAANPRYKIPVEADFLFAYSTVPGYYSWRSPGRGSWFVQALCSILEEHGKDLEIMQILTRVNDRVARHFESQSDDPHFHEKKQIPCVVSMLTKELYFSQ
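Test system: Procaspase-7 triple mutant (PC-7 D3A). Also added: Ac-DEVD-pNA substrate, 400 µM as added. Schedule: 1 h enzyme–compound preincubation and 2 h substrate reaction, both 25 °C. Signal: p-Nitroaniline absorbance at 405 nm, read at 0 and 120 min. Control set: low DMSO alone, high DMSO plus 5 µM PC-7.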
procasp3 activ: activators of human procaspase-3; P42574; recombinant procaspase-3 D3A, Ac-DEVD-pNA absorbance 405 nm; activation, % at 8.5 µM; 0.11% of 330,000 active; AID 463141;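 active means activation above the mean of all tested compounds plus 3 SD, cut at about 21% in these data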;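 further: 0% = DMSO alone and 100% = DMSO wells spiked with extra 5 µM PC-3 D3A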
Target sequence (P42574 whole entry D9A/D28A/D175A): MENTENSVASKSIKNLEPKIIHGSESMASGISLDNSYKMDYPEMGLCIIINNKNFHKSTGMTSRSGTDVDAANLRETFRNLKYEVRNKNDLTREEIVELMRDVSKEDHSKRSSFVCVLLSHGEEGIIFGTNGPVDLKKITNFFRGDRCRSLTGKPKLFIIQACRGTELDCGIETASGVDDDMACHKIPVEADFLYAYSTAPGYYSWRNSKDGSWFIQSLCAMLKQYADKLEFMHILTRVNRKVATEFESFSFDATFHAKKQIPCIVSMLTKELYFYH
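Assay system: Procaspase-3 D3A mutant, all three cleavage aspartates alanine. Buffer or medium: Zinc-free HEPES saline buffer with Triton X-100. Times: 1 h compound preincubation, 2 h substrate hydrolysis at 25 °C. Measured by: 405 nm absorbance of p-nitroaniline, reads at 0 and 120 min. Read-out basis: percent activation relative to control range. Replicates: singlicate.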
CaV13 FRET inh: Disruptors of the CACNA1D IQ motif to Ca2+-dependent inactivation inhibitor domain association, primary screening, Förster resonance energy transfer in intact living … | HEK cells, CFP/YFP FRET ICDI-IQ, plate reader, 10 min; percent FRET-ratio fall versus neutral wells | inhibition, % at 12.3 µM | 0.098% of 340,000 active;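 active means mean replicate inhibition of at least 30% and at least 1% of replicates passing that level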;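 further: 0% = median of the neutral control wells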
GRK2 inh: human GRK2 inhibition via aptamer displacement | P25098 | bead flow cytometry, FAM-aptamer displacement from GRK2 | inhibition of aptamer binding, % at 10 µM | 0.59% of 330,000 active | AID 488847;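 active means inhibition of aptamer binding above 40%, roughly 3 SD of noise, on plates passing a quality check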;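 further: median bead fluorescence of bound FAM aptamer so fluorescent compounds give negative values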
* = called active by the depositor; i = inactive; · = no result given; + = active, no number. Compounds with a hit are over-represented: about 1.1% of the library has one in this group of screens.

SMILES | aDG glyco act | T cell HTS | procasp7 counter | procasp3 activ | CaV13 FRET inh | GRK2 inh
COc1cccc(C(CC2=CCCCC2)NC(=O)C(F)(F)F)c1 (stereo not drawn) | · | · | · | · | -3.4 | ·
Cc1ccc(S(=O)(=O)CCC(=O)OCC(=O)Nc2cccc(S(=O)(=O)N3CCCCC3)c2)cc1 | 0.9 | · | · | · | 57.8* | ·
O=C(O)C1Nc2ccc(Br)cc2C2C=CCC12 (stereo not drawn) | 0.3 | 171.7 | -0.1 | -3.5 | · | 77.0*
O=C(O)CSc1cc(NS(=O)(=O)c2ccc(Cl)cc2)c2ccccc2c1O | 3.8* | 179.3 | -22.2 | -8.7 | -17.9 | 1.0
COc1ccc(OC)c(-c2csc(NC(=O)c3ccc(F)cc3)n2)c1 | -0.1 | 129.0 | 7.6 | 3.0 | 0.0 | 0.0
CCN(CC)c1ccc2cc(C(N)=O)c(=O)oc2c1 | -0.3 | 241.2 | -20.7 | -9.8 | 32.9* | 7.0
C=CCC(=O)N1CCCC(CO)(Cc2ccc(F)cc2F)C1 (stereo not drawn) | -0.2 | 269.8 | 7.0 | 9.8 | -3.2 | 7.0
O=C(Nc1ccc(Br)cc1)Nc1cnccn1 | 0.1 | · | · | · | -10.9 | ·
CN1CCc2c(sc(NC(=O)c3ccc4ccccc4c3)c2C(N)=O)C1 | 18.7* | 561.6 | -6.1 | 4.1 | · | 3.0
CC(C)(C)c1csc(N/N=C/c2ccc(O)cc2)n1 | 0.0 | 171.0 | 4.3 | -9.8 | 64.3* | 1.0
CCN1C(=O)c2cccc3c(S(=O)(=O)N(C)C)ccc1c23 | -0.2 | · | · | · | 42.4* | ·
O=C(c1cc(-c2ccco2)nc2ccccc12)N1CCN(Cc2ccccc2)CC1 | -0.2 | 231.2 | -5.1 | 1.9 | -4.8 | 3.0
CCOC(=O)c1ccc2nc(NC(C)=O)sc2c1 | -0.5 | 205.5 | 11.9 | 4.0 | -2.0 | 0.0
Cc1cccc(N(C(=O)c2snc(C(N)=O)c2N)C(C(=O)NCC2CCCO2)c2ccc(N(C)C)cc2)c1C (stereo not drawn) | 0.0 | 0.0* | -8.3 | -4.2 | -5.0 | 99.0*
Cc1nnc(NC(=O)CSc2nccn2Cc2ccccc2)s1 | -0.3 | 564.3 | 0.1 | 7.2 | -3.2 | 86.0*
CCCCCCCCN1C(=O)[C@@H](CC(=O)NCCCOC)C[C@@]2(C(=O)OC)C1=C[C@H](C1CCCC1)O[C@@H]2C | · | · | · | · | -9.4 | ·
CCNC(=O)O[C@@H]1C=C[C@@H](C#Cc2ccc(C(C)(C)C)cc2)O[C@@H]1COC(C)=O | · | · | · | · | -5.1 | ·
CC(C)(C)c1ccc(C2CC2C(=O)N/N=C\c2ccc[nH]2)cc1 (stereo not drawn) | 9.1* | 142.6 | -2.7 | 2.7 | -5.5 | 2.0
COc1ccc(NC(=O)CN2C(=O)S/C(=C/c3cccn3-c3ccc(C(=O)O)cc3)C2=O)cc1 | -0.4 | 179.7 | · | · | -4.9 | 49.0*
CCc1ccc(C(=O)NNC(=O)c2ccc(=O)n(C)n2)cc1 | 0.1 | 197.8 | 8.7 | 8.2 | · | 0.0
Cc1ccc(-c2n[nH]c(=S)n2-c2ccccc2)cc1 | 0.1 | 80.9* | -15.3 | -13.7 | · | 10.0
O=C(CSC1CCc2ccccc21)NNC(=O)Nc1ccc(Cl)cc1 (stereo not drawn) | · | · | · | · | -11.7 | ·
CCOC(=O)N1CCN(C(=O)c2ccc(CS(=O)Cc3ccc(C)cc3)o2)CC1 (stereo not drawn) | -0.1 | 42.8* | -8.5 | -5.3 | -4.6 | 3.0
CC(=O)N(c1ccccc1Cl)S(=O)(=O)c1ccc(Cl)cc1 | 0.1 | 180.1 | 4.7 | 1.4 | -4.2 | 1.0
CC[C@H]1C(c2ccc(F)cc2)=NN(c2ccccc2)[C@@H]1CO | 0.5 | · | 2.2 | -1.0 | -5.7 | 0.0
SMILES | aDG glyco act | T cell HTS | procasp7 counter | procasp3 activ | CaV13 FRET inh | GRK2 inh
O=C(c1ccccc1)N1CCN(c2cc(Cl)nc3cc(-c4cccc(Cl)c4)nn23)CC1 | 0.1 | · | · | · | -5.1 | ·
O=C(NCCCc1ccccc1)c1cnc2n(c1=O)CCS2 | 0.3 | 430.7 | 2.6 | -1.7 | -4.0 | 0.0
CC(=O)Nc1ccc(S(=O)(=O)Nc2cccc(-c3nc4cc(C)ccc4o3)c2)cc1 | 3.9* | 190.3 | 1.8 | 4.1 | -13.9 | 2.0
Cc1cc2c(c(=O)o1)[C@@]1(C(=O)N(C)c3ccccc31)C1=C(CC(C)(C)OC1=O)O2 | · | · | · | · | -7.4 | ·
Cc1cc2n(n1)C(c1ccc(N(C)C)cc1)Nc1ccccc1-2 (stereo not drawn) | 0.0 | 151.8 | 47.2* | 19.9 | -4.3 | 0.0
CC1CC(C)CN(CCCNC(=O)CCC(=O)N2CC(C)Oc3ccccc32)C1 (stereo not drawn) | 0.4 | 600.9 | 2.7 | 7.8 | 38.4* | 0.0
COc1cc2c(NCCCCCCO[N+](=O)[O-])ncnc2c(OC)c1OC | · | · | · | · | -3.1 | ·
CC(Oc1ccc(Cl)cc1Cl)c1nc(-c2ccc(NC(=O)c3ccncc3)cc2)no1 (stereo not drawn) | 4.2 | 498.6 | 8.3 | 2.6 | -6.7 | 0.0
Cc1cc2oc3cc(NCCC4CCCN4C)ccc3c(=O)c2cc1C (stereo not drawn) | 0.9 | 647.8 | 0.2 | 1.4 | 76.6* | 0.0
CCOc1ccc(NC(=O)CN(C)C(=O)c2ccc(COc3ccccc3)o2)cc1OCC | 0.3 | 393.2 | 6.8 | 6.5 | -5.0 | 1.0
C/C(=N\NS(=O)(=O)c1ccccc1)c1cccc(NC(=O)c2cccc(Cl)c2)c1 | -0.1 | 254.0 | 9.0 | -1.2 | -6.0 | 60.0*
Cc1ccc(NC(=O)C(C)OC(=O)/C=C/c2ccccc2)cc1S(=O)(=O)N1CCOCC1 (stereo not drawn) | 0.0 | 162.5 | 0.5 | 13.1 | -14.8 | 3.0
O=c1[nH]c(=S)[nH]c2nc(-c3ccccc3)cnc12 | -0.1 | 414.5 | -7.1 | -11.5 | -4.0 | 1.0
COc1ccc(-c2cc(CNS(=O)(=O)c3ccc(NC(C)=O)cc3)on2)cc1 | -0.5 | 0.0* | 3.1 | -0.1 | · | 3.0
CCOC(=O)c1cnc(=O)[nH]c1C | · | 0.0* | 1.1 | -0.3 | · | 0.0
CCc1nnc(NC(=O)c2ccc(-c3ccc(Cl)cc3)o2)s1 | -0.1 | 529.4 | -11.6 | -5.2 | · | 2.0
C(=N\Nc1nc2ccccc2[nH]1)/c1ccccn1 | 0.7 | · | · | · | 6.0 | ·
CCn1cc(S(=O)(=O)Nc2cc(C)ccc2F)cn1 | -0.3 | 504.5 | 10.0 | 1.1 | · | 0.0

Screens as filed in PubChem BioAssay.
